Assay results published in ChEMBL document CHEMBL2424551, “Synthesis, in vitro evaluation and molecular modelling of naphthalimide analogue as anticancer agents” (2013).
Active and inactive are the calls of the source. The rule behind the calls is not given here.

Legend:
Format in all cases: functional
SW-620 = experiment: Growth inhibition of human SW620 cells at 10 uM after 48 hrs by SRB assay; conditions: SW-620, 48 h, read-out: GI
Summary of the method: (§1)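 NCI 60-cell-line screen with a single 10 µM dose. Cells are grown in RPMI 1640 with 5% FBS and 2 mM L-glutamine, plated at 5000–40,000 cells/well according to doubling time, and preincubated 24 h at 37 °C, 5% CO2; time-zero plates are TCA-fixed at that point. Drug exposure is 48 h. Adherent cells are fixed with cold TCA, stained with 0.4% SRB in 1% acetic acid and read at 515 nm. Percent growth is calculated relative to time-zero and untreated controls and reported as GI%.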

SNB-19 = experiment: Growth inhibition of human SNB19 cells at 10 uM after 48 hrs by SRB assay; conditions: SNB-19, 48 h, read-out: GI; summary of the method: as §1
OVCAR-3 = experiment: Growth inhibition of human OVCAR3 cells at 10 uM after 48 hrs by SRB assay; conditions: OVCAR-3, 48 h, read-out: GI
Summary of the method: (§2)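 Cells grown in RPMI 1640 with 5% FBS and 2 mM L-glutamine, plated at 5000–40,000 cells/well by doubling time and preincubated 24 h (37 °C, 5% CO2); a time-zero plate is TCA-fixed. Single dose added, then 48 h incubation. Fixed with cold TCA, stained with 0.4% SRB, dye solubilized in 10 mM Tris base, absorbance at 515 nm; percent growth vs time-zero and untreated control.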

MDA-MB-231 = experiment: Growth inhibition of human MDA-MB-231 cells at 10 uM after 48 hrs by SRB assay; conditions: MDA-MB-231, 48 h, read-out: GI; summary of the method: as §2
SR = experiment: Growth inhibition of human SR cells at 10 uM after 48 hrs by SRB assay; conditions: read-out: GI; summary of the method: as §1
M14 = experiment: Growth inhibition of human M14 cells at 10 uM after 48 hrs by SRB assay; conditions: M14, 48 h, read-out: GI; summary of the method: as §2
MOLT-4 = experiment: Growth inhibition of human MOLT4 cells at 10 uM after 48 hrs by SRB assay; conditions: MOLT-4, 48 h, read-out: GI; summary of the method: as §2
K562 = experiment: Growth inhibition of human K562 cells at 10 uM after 48 hrs by SRB assay; conditions: K562, 48 h, read-out: GI; summary of the method: as §2
UO-31 = experiment: Growth inhibition of human UO31 cells at 10 uM after 48 hrs by SRB assay; conditions: UO-31, 48 h, read-out: GI; summary of the method: as §1
SN12C = experiment: Growth inhibition of human SN12C cells at 10 uM after 48 hrs by SRB assay; conditions: read-out: GI; summary of the method: as §1
OVCAR-4 = experiment: Growth inhibition of human OVCAR4 cells at 10 uM after 48 hrs by SRB assay; conditions: OVCAR-4, 48 h, read-out: GI; summary of the method: as §2
SK-MEL-5 = experiment: Growth inhibition of human SK-MEL-5 cells at 10 uM after 48 hrs by SRB assay; conditions: SK-MEL-5, 48 h, read-out: GI; summary of the method: as §2
SK-MEL-28 = experiment: Growth inhibition of human SK-MEL-28 cells at 10 uM after 48 hrs by SRB assay; conditions: SK-MEL-28, 48 h, read-out: GI; summary of the method: as §2
[1] = Growth inhibition of human NCI-ADR-RES cells at 10 uM after 48 hrs by SRB assay; conditions: read-out: GI; summary of the method: as §2
HOP-62 = experiment: Growth inhibition of human HOP62 cells at 10 uM after 48 hrs by SRB assay; conditions: HOP-62, 48 h, read-out: GI; summary of the method: as §2
COLO 205 = experiment: Growth inhibition of human COLO205 cells at 10 uM after 48 hrs by SRB assay; conditions: COLO 205, 48 h, read-out: GI; summary of the method: as §2
SK-OV-3 = experiment: Growth inhibition of human SKOV3 cells at 10 uM after 48 hrs by SRB assay; conditions: SK-OV-3, 48 h, read-out: GI; summary of the method: as §1
SF-539 = experiment: Growth inhibition of human SF539 cells at 10 uM after 48 hrs by SRB assay; conditions: SF-539, 48 h, read-out: GI; summary of the method: as §2
MCF7 = experiment: Growth inhibition of human MCF7 cells at 10 uM after 48 hrs by SRB assay; conditions: MCF7, 48 h, read-out: GI; summary of the method: as §2
RPMI-8226 = experiment: Growth inhibition of human RPMI8226 cells at 10 uM after 48 hrs by SRB assay; conditions: RPMI-8226, 48 h, read-out: GI; summary of the method: as §2
MDA-MB-468 = experiment: Growth inhibition of human MDA-MB-468 cells at 10 uM after 48 hrs by SRB assay; summary of the method: as §2
DU-145 = experiment: Growth inhibition of human DU145 cells at 10 uM after 48 hrs by SRB assay; conditions: DU-145, 48 h, read-out: GI; summary of the method: as §2
CAKI-1 = experiment: Growth inhibition of human Caki1 cells at 10 uM after 48 hrs by SRB assay; conditions: CAKI-1, 48 h, read-out: GI; summary of the method: as §2
A549 = experiment: Growth inhibition of human A549 cells at 10 uM after 48 hrs by SRB assay; conditions: A549, 48 h, read-out: GI; summary of the method: as §2
[2] = Growth inhibition of human HCC2998 cells at 10 uM after 48 hrs by SRB assay; conditions: HCC 2998, 48 h, read-out: GI; summary of the method: as §2
HCT-15 = experiment: Growth inhibition of human HCT15 cells at 10 uM after 48 hrs by SRB assay; conditions: HCT-15, 48 h, read-out: GI; summary of the method: as §2
HL-60(TB) = experiment: Growth inhibition of human HL-60(TB) cells at 10 uM after 48 hrs by SRB assay; conditions: HL-60, 48 h, read-out: GI
Summary of the method: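 Single-concentration pass across the 60-line panel in RPMI 1640 with 5% FBS. Cells preincubated 24 h, then exposed 48 h at 37 °C, 5% CO2. Read by SRB staining with absorbance at 515 nm. Percent growth is taken relative to time-zero and untreated controls and reported as percent growth inhibition (GI %).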

A498 = experiment: Growth inhibition of human A498 cells at 10 uM after 48 hrs by SRB assay; conditions: A498, 48 h, read-out: GI; summary of the method: as §2
786-0 = experiment: Growth inhibition of human 786-0 cells at 10 uM after 48 hrs by SRB assay; conditions: 786-0, 48 h, read-out: GI; summary of the method: as §2
NCI-H460 = experiment: Growth inhibition of human NCI-H460 cells at 10 uM after 48 hrs by SRB assay; conditions: NCI-H460, 48 h, read-out: GI; summary of the method: as §2
NCI-H322M = experiment: Growth inhibition of human NCI-H322M cells at 10 uM after 48 hrs by SRB assay; conditions: read-out: GI; summary of the method: as §2

CCCCNc1ccc2c3c1cccc3c(=O)n1c3ccccc3nc21
inhibition of growth at 10 µM (SW-620): < 20% | inhibition of growth at 10 µM (SNB-19): < 20% | inhibition of growth at 10 µM (OVCAR-3): < 20% | inhibition of growth at 10 µM (MDA-MB-231): 20.2% | inhibition of growth at 10 µM (SR): 84.4% | inhibition of growth at 10 µM (M14): < 20% | inhibition of growth at 10 µM (MOLT-4): 30.6% | inhibition of growth at 10 µM (K562): 21.2% | inhibition of growth at 10 µM (UO-31): 41.4% | inhibition of growth at 10 µM (SN12C): < 20% | inhibition of growth at 10 µM (OVCAR-4): < 20% | inhibition of growth at 10 µM (SK-MEL-5): 24.5% | inhibition of growth at 10 µM (SK-MEL-28): < 20% | inhibition of growth at 10 µM [1]: < 20% | inhibition of growth at 10 µM (HOP-62): < 20% | inhibition of growth at 10 µM (COLO 205): < 20% | inhibition of growth at 10 µM (SK-OV-3): < 20% | inhibition of growth at 10 µM (SF-539): < 20% | inhibition of growth at 10 µM (MCF7): 89.7% | inhibition of growth at 10 µM (RPMI-8226): < 20% | growth inhibition (GI) (MDA-MB-468): Active | inhibition of growth at 10 µM (DU-145): < 20% | inhibition of growth at 10 µM (CAKI-1): 56.8% | inhibition of growth at 10 µM (A549): 23.4% | inhibition of growth at 10 µM [2]: 26% | inhibition of growth at 10 µM (HCT-15): 23.8% | inhibition of growth at 10 µM (HL-60(TB)): 36.6% | inhibition of growth at 10 µM (A498): < 20% | inhibition of growth at 10 µM (786-0): < 20% | inhibition of growth at 10 µM (NCI-H460): 51.6% | inhibition of growth at 10 µM (NCI-H322M): < 20%

O=c1c2cccc3c(Nc4ccccn4)ccc(c32)c2nc3ccccc3n12
inhibition of growth at 10 µM (SW-620): 22.9% | inhibition of growth at 10 µM (SNB-19): < 20% | inhibition of growth at 10 µM (OVCAR-3): 30% | inhibition of growth at 10 µM (MDA-MB-231): 29.4% | inhibition of growth at 10 µM (SR): 29.8% | inhibition of growth at 10 µM (M14): < 20% | inhibition of growth at 10 µM (MOLT-4): 38.2% | inhibition of growth at 10 µM (K562): 53.5% | inhibition of growth at 10 µM (UO-31): 53.5% | inhibition of growth at 10 µM (SN12C): 28.3% | inhibition of growth at 10 µM (OVCAR-4): 30.9% | inhibition of growth at 10 µM (SK-MEL-5): 48.2% | inhibition of growth at 10 µM (SK-MEL-28): < 20% | inhibition of growth at 10 µM [1]: 25.4% | inhibition of growth at 10 µM (HOP-62): 32.2% | inhibition of growth at 10 µM (COLO 205): 29% | inhibition of growth at 10 µM (SK-OV-3): < 20% | inhibition of growth at 10 µM (SF-539): < 20% | inhibition of growth at 10 µM (MCF7): 71.3% | inhibition of growth at 10 µM (RPMI-8226): 51% | growth inhibition (GI) (MDA-MB-468): Active | inhibition of growth at 10 µM (DU-145): < 20% | inhibition of growth at 10 µM (CAKI-1): 48.2% | inhibition of growth at 10 µM (A549): 29.1% | inhibition of growth at 10 µM [2]: 31.5% | inhibition of growth at 10 µM (HCT-15): 40.8% | inhibition of growth at 10 µM (HL-60(TB)): 37.7% | inhibition of growth at 10 µM (A498): < 20% | inhibition of growth at 10 µM (786-0): < 20% | inhibition of growth at 10 µM (NCI-H460): 47.3% | inhibition of growth at 10 µM (NCI-H322M): 25.5%
